Measurements taken from ChEMBL document CHEMBL1135503, “Lepadins D-F: antiplasmodial and antitrypanosomal decahydroquinoline derivatives from the tropical marine tunicate Didemnum sp” (J Med Chem, 2002).
≈ marks a conversion by molar mass, not a printed value. Calls of active or inactive are those of the source. The calls are words filed in the database; no cut-off is given here.

How the values were obtained:
[1] = tested on: Trypanosoma brucei rhodesiense; experiment: 50% antitrypanosomal activity against Trypanosoma rhodesiense; format: functional, organism-based
Method in brief: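 T. brucei rhodesiense grown axenically in culture medium supplemented with horse serum. IC50 in µg/mL.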

Trypanosoma cruzi = experiment: 50% antitrypanosomal activity against Trypanosoma cruzi; format: functional, organism-based
Method in brief: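 Tulahuen strain of T. cruzi expressing E. coli β-galactosidase, grown as intracellular amastigotes in mammalian fibroblasts with drug for 5 days. Viability read colorimetrically from β-galactosidase turnover of chlorophenol red β-D-galactopyranoside, quantified on an ELISA reader. IC50 in µg/mL.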

Plasmodium falciparum [2] = experiment: Antiplasmodial activity against Plasmodium falciparum K1; format: functional, organism-based
Method in brief: (§1)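 P. falciparum (NF54 chloroquine-sensitive, K1 chloroquine-resistant) cultured in vitro in human A+ erythrocytes with Albumax. Readout is inhibition of parasite-specific [3H]hypoxanthine incorporation. IC50 in µg/mL taken from logarithmic dose–response curves.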

Plasmodium falciparum [3] = experiment: Antiplasmodial activity against Plasmodium falciparum NF54; format: functional, organism-based; method in brief: as §1
L6 = experiment: Cytotoxic effect in rat skeletal muscle myoblast L6 cells; format: functional, cell-based
Method in brief: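 Rat L6 skeletal muscle myoblast cells. IC50 in µg/mL.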

Microbotryum violaceum = experiment: Zone of inhibition from the edge of a circular filter disk impregnated with test substance, against Ustilago violacea (antifungal activity); NA means inactive.; format: functional, organism-based
Method in brief: (§2)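 Agar diffusion assay. Filter disks loaded with 0.02 mg sample each. Zone of inhibition measured in mm from the disk edge against the fungi Eurotium repens or Ustilago violacea (Microbotryum violaceum).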

[4] = tested on: Aspergillus pseudoglaucus; experiment: Zone of inhibition from the edge of a circular filter disk impregnated with test substance, against Eurotium repens (antifungal activity); NA means inactive.; format: functional, organism-based; method in brief: as §2
[5] = biological target: Tyrosine-protein kinase Lck (Homo sapiens) (UniProt P06239); experiment: Inhibition of p56 Lck tyrosine kinase at 200 ug/mL (inactive)
[6] = Trypanosoma brucei, read-out: IC50
[7] = Trypanosoma cruzi, read-out: IC50
[8] = Plasmodium falciparum, read-out: IC50

Sequence of Tyrosine-protein kinase Lck (Homo sapiens) (P06239 2-509 limits assumed): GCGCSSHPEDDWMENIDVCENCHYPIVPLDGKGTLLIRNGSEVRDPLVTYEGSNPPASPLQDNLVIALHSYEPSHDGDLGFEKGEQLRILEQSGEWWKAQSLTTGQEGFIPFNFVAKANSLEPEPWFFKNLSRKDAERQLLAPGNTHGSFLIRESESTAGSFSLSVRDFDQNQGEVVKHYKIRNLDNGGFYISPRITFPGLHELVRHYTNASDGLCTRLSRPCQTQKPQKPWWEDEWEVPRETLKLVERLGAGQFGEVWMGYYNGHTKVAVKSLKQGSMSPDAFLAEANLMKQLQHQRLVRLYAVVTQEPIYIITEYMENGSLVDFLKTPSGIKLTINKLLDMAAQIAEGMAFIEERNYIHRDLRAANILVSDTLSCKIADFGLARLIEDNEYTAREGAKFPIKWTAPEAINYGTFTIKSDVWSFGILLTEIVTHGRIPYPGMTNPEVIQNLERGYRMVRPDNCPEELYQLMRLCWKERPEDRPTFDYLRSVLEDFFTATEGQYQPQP

Question: Which IC50 [1, 6] does the source give for `Nc1nc(N)nc(Nc2ccc([As]3SCC(CO)S3)cc2)n1` (stereo unspecified) [MELARSOPROL] here?
Answer: 0.0026 µg/mL

Question: What about the IC50 (Trypanosoma cruzi; [7]) of the same compound?
Answer: 0.6 µg/mL

Question: `CCCCC/C=C/C(=O)O[C@H]1C[C@@H]2[C@H](CCCCC(O)CCC)CCC[C@@H]2N(C(=O)c2ccc(Br)cc2)[C@@H]1C` (stereo partly specified) was tested. Which IC50 (Plasmodium falciparum [2]; [8]) did it give?
Answer: 0.5 µg/mL (≈ 0.827 µM)

Question: What about the IC50 (Plasmodium falciparum [3]; [8]) of the same compound?
Answer: 0.4 µg/mL (≈ 0.662 µM)

Question: And the IC50 [1, 6]?
Answer: 36.9 µg/mL (≈ 60.9 µM)

Question: With `CCCC(O)CCCC[C@@H]1CCC[C@@H]2N[C@H](C)[C@@H](O)C[C@H]12` (stereo in doubt; 1) [listing 1 of 2 here] as the compound, how does the IC50 (Plasmodium falciparum [2]; [8]) read?
Answer: 6.1 µg/mL (≈ 20.5 µM)

Question: What about the IC50 (Plasmodium falciparum [3]; [8]) of the same compound?
Answer: 10 µg/mL (≈ 33.6 µM)

Question: And the IC50 (L6)?
Answer: > 30 µg/mL

Question: What about the IC50 [1] of the same compound?
Answer: 5.6 µg/mL (≈ 18.8 µM)

Question: What about the IC50 (Trypanosoma cruzi; [7]) of the same compound?
Answer: 37.2 µg/mL (≈ 125 µM)

Question: What does the source list for `CCCC(O)CCCC[C@@H]1CCC[C@@H]2N[C@H](C)[C@@H](O)C[C@H]12` (stereo in doubt; 2) [listing 1 of 2 here]?
Answer: NA (Microbotryum violaceum): inactive; NA [4]: inactive; NA [5]: inactive

Question: `CCCC(O)CCCC[C@@H]1CCC[C@@H]2N[C@H](C)[C@@H](O)C[C@H]12` (stereo in doubt; 1) [listing 2 of 2 here] was tested. Which NA [5] did it give?
Answer: inactive

Question: What does the source list for `CCCCC/C=C/C(=O)O[C@H]1C[C@@H]2[C@H](CCCCC(O)CCC)CCC[C@@H]2N[C@@H]1C` (stereo partly specified) [LEPADIN E]?
Answer: IC50 (Plasmodium falciparum [2]; [8]): 0.4 µg/mL (≈ 0.949 µM); IC50 (Plasmodium falciparum [3]; [8]): 0.9 µg/mL (≈ 2.13 µM); IC50 (L6): 16.2 µg/mL (≈ 38.4 µM); IC50 [1, 6]: 0.38 µg/mL (≈ 0.901 µM); IC50 (Trypanosoma cruzi; [7]): 2.2 µg/mL (≈ 5.22 µM)

Question: For `CCCCC/C=C/C(=O)O[C@H]1C[C@@H]2[C@H](CCCCC(O)CCC)CCC[C@@H]2N[C@H]1C` (stereo partly specified) [LEPADIN F], which IC50 (Plasmodium falciparum [2]; [8]) is on record?
Answer: 0.2 µg/mL (≈ 0.474 µM)

Question: And the IC50 (Plasmodium falciparum [3]; [8])?
Answer: 0.3 µg/mL (≈ 0.711 µM)

Question: And the IC50 (L6)?
Answer: 18.3 µg/mL (≈ 43.4 µM)

Question: And the IC50 [1, 6]?
Answer: 0.23 µg/mL (≈ 0.545 µM)

Question: And the IC50 (Trypanosoma cruzi; [7])?
Answer: 2.6 µg/mL (≈ 6.17 µM)

Question: What does the source list for `C[C@@H]1CC[C@H]2[C@@H](C)C(=O)O[C@@H]3O[C@@]4(C)CC[C@@H]1[C@]32OO4` [ARTEMISININ]?
Answer: IC50 (Plasmodium falciparum [2]; [8]): 0.001 µg/mL (≈ 0.00354 µM); IC50 (Plasmodium falciparum [3]; [8]): 0.003 µg/mL (≈ 0.0106 µM)

Question: What does the source list for `CCCC(O)CCCC[C@@H]1CCC[C@@H]2N[C@H](C)[C@@H](O)C[C@H]12` (stereo in doubt; 2) [listing 2 of 2 here]?
Answer: IC50 (Plasmodium falciparum [2]): 4 µg/mL (≈ 13.4 µM); IC50 (Plasmodium falciparum [3]): 10 µg/mL (≈ 33.6 µM); IC50 (L6): > 30 µg/mL; IC50 [1]: 1.97 µg/mL (≈ 6.62 µM); IC50 (Trypanosoma cruzi): 37.3 µg/mL (≈ 125 µM)
